Records with an inconclusive call do not appear. Calls of active or inactive are those of the source.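 Rule for the calls: active = compounds raising caspase signal whose fitted AC50 is at most tenfold their top valid tested dose; inconclusive = flat fit at 30 to 70% activation, or poor fit; inactive = the rest.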
Key:
[1] = test system: MEF A1-2A-BIM cells, caspase-3/7 luminescence; assay: caspase induction in A1-dependent fibroblasts – cell-based, MEF A1-2A-BIM, luminescence, dry powder, set 3, A1 (BCL2A1) inhibitor project, dose response (AID 488858)
Outline: (§1)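 Material: Mouse embryonic fibroblasts co-expressing A1-2A-BIM, survival dependent on A1 | Quantity: 2500 cells per well | Buffer or medium: RPMI medium with 10% FBS | Doses: Dry-powder compounds pinned as a dose series | Incubation: 3 h compound at 37 °C, 1 h reagent at RT | Detection: Caspase-3/7 DEVD luminescence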

[2] = as above; conditions: MEF A1-2A-BIM cells, caspase-3/7 luminescence; at 150 µM (top of the series)
Outline: as §1

| Compound | AC50 [1] | caspase activation [2] |
| --- | --- | --- |
| CCOC(=O)CSC1=N/C(=C/c2ccc(-n3cncn3)cc2)C(=O)N1C(C)=O | 9.77 µM |  |
| COc1cc(/C=C(/C#N)c2nc3ccccc3[nH]2)ccc1OCC(=O)Nc1ccccc1C(C)C |  | 0.201% (inactive) |
| CC(=O)N[C@H]1[C@H](O[C@H]2CC[C@@]3(C)C(CC[C@]4(C)C3CC=C3[C@@H]5CC(C)(C)CC[C@]5(C(=O)OC5OCC(O)C(O)C5O)C(O)C[C@]34C)C2(C)C)O[C@H](COC2OCC(O)C(OC3OCC(O)C(O)C3O)C2O)[C@@H](O[C@@H]2O[C@@H](C)[C@H](O)[C@@H](O)[C@H]2O[C@@H]2O[C@@H](C)[C@H](O)[C@@H](O)[C@H]2O)[C@@H]1O (some centres undefined) | 9.71 µM |  |
| C=C1[C@@H](C)[C@H]2[C@H](Cc3ccccc3)NC(=O)[C@]23OC(=O)/C=C\[C@H](O)CCC[C@@H](C)C/C=C/[C@H]3[C@@H]1O | 2.72 µM |  |
| Cn1c(=NC(=O)CCl)sc2ccccc21 | 4 µM |  |
| Nc1nc(F)nc2c1ncn2[C@@H]1O[C@H](CO)[C@@H](O)[C@H]1O | 2.87 µM |  |
| O=C(CCl)N=c1sccn1Cc1ccccc1Cl | 1.06 µM |  |
| C=C1[C@@H](C)[C@H]2[C@H](Cc3ccccc3)NC(=O)[C@]23[C@H](OC(C)=O)/C=C/[C@](C)(O)C(=O)[C@@H](C)C/C=C/[C@H]3[C@@H]1O | 1.2 µM |  |
| Cc1c(C=O)c(C=O)c(C)n1Cc1ccccc1 | 6.27 µM |  |
| CCc1nnc(NC(=O)c2nc(S(=O)(=O)Cc3ccccc3)ncc2Cl)s1 | 15.6 µM |  |
| O=C(Oc1cccc(/C=N/Nc2nc(Nc3ccccc3)nc(N3CCOCC3)n2)c1)c1ccco1 | 4.23 µM |  |
| COc1cc(CN2CCN(c3cc(C)ccc3C)CC2)ccc1O | 10.6 µM |  |
| C/C1=C/C(=O)O[C@@H]2C[C@@H](CC[C@H](C)/C=C\CC1)O[C@@](O)(C1CSC(=O)N1)C2 (some centres undefined) | 0.37 µM |  |
| Cc1cccc(NC(=O)/C(C#N)=C/c2cn(CC(=O)NCc3ccco3)c3ccccc23)c1 | 5.6 µM |  |
| Cc1ccc(CS(=O)(=O)c2ncc(Cl)c(C(=O)Nc3nnc(C(C)C)s3)n2)cc1 | 12.3 µM |  |
| CCc1cc2c(=O)c(-c3cnn(-c4ccccc4)c3)c(C)oc2cc1OCC(=O)Nc1cccc(C)c1 | 5.41 µM |  |
| CC(C)(C)n1nc(-c2ccc(Cl)cc2)c2c(N)ncnc21 | 6.5 µM |  |
| Cc1ccc(Sc2c([N+](=O)[O-])c(=O)n(C)c3ccccc23)cc1 | 21 µM |  |
| CCSc1nnc(NC(=O)c2nc(S(=O)(=O)Cc3ccc(F)cc3)ncc2Cl)s1 | 14.4 µM |  |
| Cc1cccc(CS(=O)(=O)c2ncc(Cl)c(C(=O)Nc3nnc(C(C)C)s3)n2)c1 | 12.6 µM |  |
| COc1ccc(N(C(=O)CCl)C(C(=O)NCCc2ccccc2)c2cccs2)cc1Cl (centres undefined) | 0.236 µM |  |
| Cc1c(CCOC(=O)c2ccc(N3CCOCC3)c([N+](=O)[O-])c2)sc[n+]1CC#N | 10.7 µM |  |
| CC(=O)OC(C)(C)/C=C/C(=O)[C@](C)(O)C1[C@H](O)C[C@@]2(C)C3CC=C4C(C[C@H](O)C(=O)C4(C)C)[C@]3(C)C(=O)C[C@]12C (some centres undefined) |  | 1.66% (inactive) |
| Cc1cc(C(=O)CCl)c(C)n1CCc1ccc(Cl)cc1 | 6.06 µM |  |
